From PubChem BioAssay
CHOP inh – CHOP inhibition in unfolded protein response | inhibition, % at 10 µM | actives 3.8% (n = 220,000) | CHO-K1 CHOP-promoter luciferase, tunicamycin-induced, 15-18 h | AID 2732;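 active = compounds that reduced the stress-induced luciferase reporter signal by more than about 70% of percent inhibition, limit read from the data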;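 also: 0% = tunicamycin plus vehicle and 100% = wells without tunicamycin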
CHOP UPR activ – apoptotic UPR (CHOP) activation; CHO-CHOP luciferase reporter, luminescence; percent of tunicamycin response over DMSO baseline; actives 0.34% (n = 330,000); activation, % at 10 µM;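 active = at 10 µM dose, activation of 40% or more, normalized to positive control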;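 also: 100% = tunicamycin at 10 µg/mL and 0% = DMSO alone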
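Test system: CHO-CHOP cells, stable luciferase reporter of PERK-eIF2a-CHOP signalling | Quantity: 500 CHO-CHOP cells per well | Buffer or medium: F12 plus 10% serum | Compound dosing: 10 µM single point, 0.5% DMSO | Schedule: 6 h compound treatment, 37 °C | Signal: Luciferase luminescence | Control set: Tunicamycin high control, DMSO low control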
aDG glyco up – alpha-DG glycosylation activation. Pro5-aDG cells, alpha-DG glycosylation AlphaScreen (IIH6); 0% Pro5, 100% B10-LARGE cell signal. activation, % at 10 µM. actives 0.22% (n = 360,000). AID 624168;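 active = activation of at least 8% versus controls, or a plate z-score of at least 8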;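 also: Pro5 are CHO cells carrying HIG-tagged alpha-DG that lacks glycosylation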
MPTP inh – blocks calcium-induced mitochondrial swelling. isolated mouse mitochondria, Ca2+ swelling absorbance, 30 min. inhibition, % at 10 µM. actives 1.4% (n = 360,000). AID 602449;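 active = inhibition of 50% or more, scaled per plate between neutral and stimulator controls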;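 also: 0% = DMSO wells given calcium and 100% = 1 mM EGTA wells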
UPR XBP1 act – adaptive UPR (XBP1) activation. CHO-XBP1 luciferase reporter, IRE1-XBP1 UPR activation, luminescence; percent of tunicamycin response, DMSO as zero. activation, % at 20 µM. actives 0.33% (n = 330,000). AID 463104;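 active = versus positive control, 20 µM dose yields 30% or more activation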;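 also: 100% = tunicamycin at 10 µg/mL and 0% = DMSO only wells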
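Assay system: CHO-XBP1 luciferase reporter cells; Schedule: 6 h treatment, 37 °C; Detection: glow luminescence from Steady-Glo reagent; Benchmarks: high control tunicamycin 10 µg/mL final, low control DMSO vehicle only.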
NR3A LBD binder – modulators (binders) of human NR3A ligand-binding domain. NR3A LBD differential scanning fluorimetry, Tm shift; 0% = protein alone, 100% = glycine-bound protein. Tm shift relative to glycine control, % at 25 µM. actives 2.5% (n = 340,000). AID 1259313;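 active = melting temperature shift of at least 10% of the positive control shift, at one fixed dose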
CHOP confirm – confirmation of CHOP induction inhibitors | shares compounds with CHOP inh | inhibition, % at 10 µM | CHO-CHOP promoter luciferase reporter, tunicamycin-induced, luminescence | actives 45% (n = 2,100) | AID 504437;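 active = mean of three repeat readings of reporter signal inhibition above a set limit, cut at about 70% in these data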;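 also: 0% = tunicamycin plus vehicle and 100% = wells lacking tunicamycin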
Active calls of the source: *; · = no result given. A selection: hits, their analogues and other compounds. The true share with any hit is near 5.6%.

SMILES | CHOP inh | CHOP UPR activ | aDG glyco up | MPTP inh | UPR XBP1 act | NR3A LBD binder | CHOP confirm
CCOC(=O)Cc1cc(-c2ccc(O)cc2)nc2ccc3ccccc3c12 | 101* | 6 | 0 | 3 | 7 | 18* | 96*
COc1ccc(-c2nc3ccc(N4CCCC4)cc3c(=O)[nH]2)cc1OC | 103* | 3 | 0 | 1 | 7 | -1 | 16
Cc1noc(C)c1S(=O)(=O)Nc1ccc(C(=O)NCc2ccccc2)cc1 | -1 | 1 | 0 | 14 | -1 | 6 | ·
CCC(C)(C)c1ccc(Oc2ccc(N)cc2)cc1 | 108* | · | 0 | 9 | · | -9 | 125*
C=CCOC(=O)C1=C(C)NC(SCC(=O)Nc2nccs2)=C(C#N)C1c1cccs1 (stereo not given) | 99* | -1 | 1 | -1 | -3 | 1 | 42
NC(=O)CSc1nnc(NC(=O)c2ccc(S(=O)(=O)N3CCOCC3)cc2)s1 | · | 0 | 0 | -3 | -1 | -1 | ·
Cc1ccc(S(=O)(=O)N2CCC3(CC2)OCCN3S(=O)(=O)c2c(C)cc(C)cc2C)cc1 | · | 0 | 1 | 7 | -2 | 2 | ·
O=S(=O)(/N=S1/CC=CCN1S(=O)(=O)c1ccccc1)c1ccccc1 (stereo not given) | 104* | -1 | 0 | -5 | 1 | 1 | 6
CC(=O)Nc1cc(C(=O)N2CCc3ccccc3C2)ccc1Sc1ccc(Cl)cc1 | 47 | 0 | 0 | 8 | -3 | 0 | ·
CC(C)Oc1ccc(CNC(=O)CC(c2ccccc2)c2cc(Cl)ccc2O)cc1 (stereo not given) | 98* | 0 | 1 | 5 | -1 | 10 | 104*
C/C(=N\NC(=O)c1nn(C)c(C)c1Br)c1ccc(NC(=O)c2ccoc2C)cc1 | 100* | 3 | 0 | 1 | 8 | 5 | 115*
CCC(=O)Nc1nc2c(OC)ccc(OC)c2s1 | 10 | 1 | 0 | 0 | 2 | -1 | ·
COc1ccc(OC)c2sc(N(CCCN(C)C)C(=O)CCS(=O)(=O)c3ccccc3)nc12 | · | -9 | 0 | -2 | -10 | 2 | ·
CN(C)CCNc1ncnc2c1ncn2[C@H]1CN(Cc2ccc(-c3ccccc3)cc2)C[C@@H](CO)O1 | · | · | 5 | -3 | · | · | ·
CCCN(C(=O)c1cn(-c2ccccc2)nc1-c1ccc(OC)cc1)C1CCS(=O)(=O)C1 (stereo not given) | · | 0 | 0 | 0 | 4 | -2 | ·
Cc1c(Br)c([N+](=O)[O-])nn1CC(=O)Nc1ccc(C(C)C)cc1 | 96* | 0 | 0 | 13 | 1 | 1 | 13
N#CN1CCC(NS(=O)(=O)c2ccc(C(F)(F)F)cc2)C1 (stereo not given) | · | -1 | 0 | 1 | -3 | 2 | ·
N#Cc1c(-c2ccccc2)nc(SCC(=O)Nc2ccc(OC(F)(F)Cl)cc2)[nH]c1=O | · | 0 | 0 | 2 | -1 | 8 | ·
CSCCC1NC2(C(=O)Nc3c(C)cc(Cl)cc32)[C@@H]2C(=O)N(C3CCCC3)C(=O)[C@H]12 (stereo not given in full) | 104* | 1 | 0 | -1 | -3 | -6 | 34
N#C/C(=C\c1ccc(OC(=O)c2ccc(Br)s2)cc1)c1nc2ccccc2[nH]1 | 100* | · | 0 | 2 | · | 26* | 39
CCNC(=O)C1CCCN(C(=O)c2ccccc2)CC1 (stereo not given) | · | · | 0 | -1 | · | · | ·
CCCNC(=O)c1cc(C2CCCN(C(=O)c3ccc(NC(C)=O)cc3)C2)on1 (stereo not given) | · | · | 0 | 0 | · | · | ·
C[C@H](CO)N1C[C@H](C)[C@@H](CN(C)C(=O)Nc2ccc(C(F)(F)F)cc2)Oc2ccc(NC(=O)Cc3ccccc3)cc2C1=O | · | 1 | 0 | 0 | -6 | -10 | ·
Cc1nn(-c2ccccc2)c(Cl)c1CN(C(=O)CCl)c1ccc(Cl)cc1 | 109* | · | 0 | 3 | · | -5 | 140*
Cc1ccc(-c2nc(C(Cl)Cl)c3ccccc3n2)cc1 | 103* | 28 | 0 | 3 | 5 | 4 | 100*
